Measured values from ChEMBL document CHEMBL5058577, “EUbOPEN Chemogenomics Library 2 (Multiplex)” (2022).

Test system: Fibroblast
Experiment: Multiplex assay against human fibroblast
Assay type: toxicity, cell-based
Method in brief: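 Live cells were stained at seeding with Hoechst33342, BioTracker Green Microtubule Cytoskeleton Dye, MitoTracker Red and Annexin V Alexa Fluor 680, then imaged on a CQ1 microscope at 37°C and 5% CO2 after compound addition. CellPathfinder machine-learning gating split cells into Hoechst high-intensity objects or normal cells. Normal cells were split into healthy, pyknosed or fragmented nuclei, and pyknosed cells into mitotic or apoptotic. Tubulin, mitochondrial-mass and membrane-permeability phenotypes are per cents of healthy-nucleus cells.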

[1] = 12 h, 1 µM, compound concentration 1 uM, replicate 1
[2] = 12 h, 1 µM, compound concentration 1 uM, replicate 2
[3] = 12 h, 10 µM, compound concentration 10 uM, replicate 1
[4] = 12 h, 10 µM, compound concentration 10 uM, replicate 2
[5] = 24 h, 1 µM, compound concentration 1 uM, replicate 1
[6] = 24 h, 1 µM, compound concentration 1 uM, replicate 2
[7] = 24 h, 10 µM, compound concentration 10 uM, replicate 1
[8] = 24 h, 10 µM, compound concentration 10 uM, replicate 2
[9] = 48 h, 1 µM, compound concentration 1 uM, replicate 1
[10] = 48 h, 1 µM, compound concentration 1 uM, replicate 2
[11] = 48 h, 10 µM, compound concentration 10 uM, replicate 1
[12] = 48 h, 10 µM, compound concentration 10 uM, replicate 2

Structure (SMILES): O=c1nc2[nH]c3ccccc3nc-2c(=O)[nH]1 [ALLOXAZINE]
- Population Apoptotic (%) [1]: 56%
- Population Fragmented Nuclei (%) [1]: 16%
- Population Healthy Nuclei (%) [1]: 67%
- Population Hoechst High Intensity Objects (%) [1]: 5%
- Population Membrane Permeable-Phenotype (%) [1]: 0%
- Population Mitochondria Different-Phenotype (%) [1]: 2%
- Population Mitotic Cells (%) [1]: 43%
- Population Normal (%) [1]: 94%
- Population Pyknosed Nuclei (%) [1]: 16%
- Population Tubulin-Different-Phenotype (%) [1]: 23%
- Total Cell Count [1]: 193
- Population Apoptotic (%) [2]: 37%
- Population Fragmented Nuclei (%) [2]: 26%
- Population Healthy Nuclei (%) [2]: 50%
- Population Hoechst High Intensity Objects (%) [2]: 3%
- Population Membrane Permeable-Phenotype (%) [2]: 6%
- Population Mitochondria Different-Phenotype (%) [2]: 3%
- Population Mitotic Cells (%) [2]: 62%
- Population Normal (%) [2]: 96%
- Population Pyknosed Nuclei (%) [2]: 23%
- Population Tubulin-Different-Phenotype (%) [2]: 33%
- Total Cell Count [2]: 131
- Population Apoptotic (%) [3]: 33%
- Population Fragmented Nuclei (%) [3]: 23%
- Population Healthy Nuclei (%) [3]: 60%
- Population Hoechst High Intensity Objects (%) [3]: 4%
- Population Membrane Permeable-Phenotype (%) [3]: 3%
- Population Mitochondria Different-Phenotype (%) [3]: 5%
- Population Mitotic Cells (%) [3]: 66%
- Population Normal (%) [3]: 95%
- Population Pyknosed Nuclei (%) [3]: 15%
- Population Tubulin-Different-Phenotype (%) [3]: 23%
- Total Cell Count [3]: 158
- Population Apoptotic (%) [4]: 41%
- Population Fragmented Nuclei (%) [4]: 41%
- Population Healthy Nuclei (%) [4]: 38%
- Population Hoechst High Intensity Objects (%) [4]: 1%
- Population Mitochondria Different-Phenotype (%) [4]: 15%
- Population Mitotic Cells (%) [4]: 58%
- Population Normal (%) [4]: 98%
- Population Pyknosed Nuclei (%) [4]: 20%
- Population Tubulin-Different-Phenotype (%) [4]: 57%
- Total Cell Count [4]: 86
- Population Apoptotic (%) [5]: 52%
- Population Fragmented Nuclei (%) [5]: 17%
- Population Healthy Nuclei (%) [5]: 69%
- Population Hoechst High Intensity Objects (%) [5]: 3%
- Population Membrane Permeable-Phenotype (%) [5]: 0%
- Population Mitochondria Different-Phenotype (%) [5]: 2%
- Population Mitotic Cells (%) [5]: 47%
- Population Normal (%) [5]: 96%
- Population Pyknosed Nuclei (%) [5]: 12%
- Population Tubulin-Different-Phenotype (%) [5]: 21%
- Total Cell Count [5]: 190
- Population Apoptotic (%) [6]: 36%
- Population Fragmented Nuclei (%) [6]: 31%
- Population Healthy Nuclei (%) [6]: 41%
- Population Hoechst High Intensity Objects (%) [6]: 4%
- Population Membrane Permeable-Phenotype (%) [6]: 2%
- Population Mitochondria Different-Phenotype (%) [6]: 0%
- Population Mitotic Cells (%) [6]: 63%
- Population Normal (%) [6]: 95%
- Population Pyknosed Nuclei (%) [6]: 27%
- Population Tubulin-Different-Phenotype (%) [6]: 31%
- Total Cell Count [6]: 114
- Population Apoptotic (%) [7]: 47%
- Population Fragmented Nuclei (%) [7]: 19%
- Population Healthy Nuclei (%) [7]: 64%
- Population Hoechst High Intensity Objects (%) [7]: 3%
- Population Membrane Permeable-Phenotype (%) [7]: 0%
- Population Mitochondria Different-Phenotype (%) [7]: 2%
- Population Mitotic Cells (%) [7]: 52%
- Population Normal (%) [7]: 96%
- Population Pyknosed Nuclei (%) [7]: 15%
- Population Tubulin-Different-Phenotype (%) [7]: 22%
- Total Cell Count [7]: 153
- Population Apoptotic (%) [8]: 64%
- Population Fragmented Nuclei (%) [8]: 45%
- Population Healthy Nuclei (%) [8]: 32%
- Population Mitochondria Different-Phenotype (%) [8]: 7%
- Population Mitotic Cells (%) [8]: 35%
- Population Pyknosed Nuclei (%) [8]: 21%
- Population Tubulin-Different-Phenotype (%) [8]: 50%
- Total Cell Count [8]: 82
- Population Apoptotic (%) [9]: 71%
- Population Fragmented Nuclei (%) [9]: 14%
- Population Healthy Nuclei (%) [9]: 72%
- Population Hoechst High Intensity Objects (%) [9]: 9%
- Population Membrane Permeable-Phenotype (%) [9]: 0%
- Population Mitochondria Different-Phenotype (%) [9]: 1%
- Population Mitotic Cells (%) [9]: 28%
- Population Normal (%) [9]: 90%
- Population Pyknosed Nuclei (%) [9]: 13%
- Population Tubulin-Different-Phenotype (%) [9]: 23%
- Total Cell Count [9]: 178
- Population Apoptotic (%) [10]: 39%
- Population Fragmented Nuclei (%) [10]: 30%
- Population Healthy Nuclei (%) [10]: 48%
- Population Hoechst High Intensity Objects (%) [10]: 3%
- Population Membrane Permeable-Phenotype (%) [10]: 9%
- Population Mitotic Cells (%) [10]: 60%
- Population Normal (%) [10]: 96%
- Population Pyknosed Nuclei (%) [10]: 20%
- Population Tubulin-Different-Phenotype (%) [10]: 56%
- Total Cell Count [10]: 114
- Population Apoptotic (%) [11]: 55%
- Population Fragmented Nuclei (%) [11]: 26%
- Population Healthy Nuclei (%) [11]: 61%
- Population Hoechst High Intensity Objects (%) [11]: 6%
- Population Membrane Permeable-Phenotype (%) [11]: 2%
- Population Mitochondria Different-Phenotype (%) [11]: 3%
- Population Mitotic Cells (%) [11]: 44%
- Population Normal (%) [11]: 93%
- Population Pyknosed Nuclei (%) [11]: 11%
- Population Tubulin-Different-Phenotype (%) [11]: 29%
- Total Cell Count [11]: 164
- Population Apoptotic (%) [12]: 45%
- Population Fragmented Nuclei (%) [12]: 49%
- Population Healthy Nuclei (%) [12]: 36%
- Population Hoechst High Intensity Objects (%) [12]: 2%
- Population Membrane Permeable-Phenotype (%) [12]: 3%
- Population Mitochondria Different-Phenotype (%) [12]: 17%
- Population Mitotic Cells (%) [12]: 54%
- Population Normal (%) [12]: 97%
- Population Pyknosed Nuclei (%) [12]: 13%
- Population Tubulin-Different-Phenotype (%) [12]: 51%
- Total Cell Count [12]: 81

Structure (SMILES): CN1CCN(c2ccc(Nc3c4ccccc4nc4ccccc34)cc2)CC1.Cl.Cl.O
- Population Apoptotic (%) [1]: 47%
- Population Fragmented Nuclei (%) [1]: 15%
- Population Healthy Nuclei (%) [1]: 69%
- Population Hoechst High Intensity Objects (%) [1]: 1%
- Population Membrane Permeable-Phenotype (%) [1]: 0%
- Population Mitochondria Different-Phenotype (%) [1]: 3%
- Population Mitotic Cells (%) [1]: 52%
- Population Normal (%) [1]: 98%
- Population Pyknosed Nuclei (%) [1]: 14%
- Population Tubulin-Different-Phenotype (%) [1]: 23%
- Total Cell Count [1]: 135
- Population Apoptotic (%) [2]: 44%
- Population Fragmented Nuclei (%) [2]: 28%
- Population Healthy Nuclei (%) [2]: 56%
- Population Membrane Permeable-Phenotype (%) [2]: 5%
- Population Mitochondria Different-Phenotype (%) [2]: 5%
- Population Mitotic Cells (%) [2]: 56%
- Population Pyknosed Nuclei (%) [2]: 15%
- Population Tubulin-Different-Phenotype (%) [2]: 34%
- Total Cell Count [2]: 160
- Population Apoptotic (%) [3]: 91%
- Population Fragmented Nuclei (%) [3]: 42%
- Population Healthy Nuclei (%) [3]: 49%
- Population Hoechst High Intensity Objects (%) [3]: 8%
- Population Membrane Permeable-Phenotype (%) [3]: 0%
- Population Mitochondria Different-Phenotype (%) [3]: 47%
- Population Mitotic Cells (%) [3]: 8%
- Population Normal (%) [3]: 91%
- Population Pyknosed Nuclei (%) [3]: 8%
- Population Tubulin-Different-Phenotype (%) [3]: 90%
- Total Cell Count [3]: 158
- Population Apoptotic (%) [4]: 66%
- Population Fragmented Nuclei (%) [4]: 65%
- Population Healthy Nuclei (%) [4]: 29%
- Population Hoechst High Intensity Objects (%) [4]: 16%
- Population Membrane Permeable-Phenotype (%) [4]: 4%
- Population Mitochondria Different-Phenotype (%) [4]: 13%
- Population Mitotic Cells (%) [4]: 33%
- Population Normal (%) [4]: 83%
- Population Pyknosed Nuclei (%) [4]: 4%
- Population Tubulin-Different-Phenotype (%) [4]: 79%
- Total Cell Count [4]: 177
- Population Apoptotic (%) [5]: 70%
- Population Fragmented Nuclei (%) [5]: 21%
- Population Healthy Nuclei (%) [5]: 65%
- Population Hoechst High Intensity Objects (%) [5]: 0%
- Population Membrane Permeable-Phenotype (%) [5]: 0%
- Population Mitochondria Different-Phenotype (%) [5]: 2%
- Population Mitotic Cells (%) [5]: 29%
- Population Normal (%) [5]: 99%
- Population Pyknosed Nuclei (%) [5]: 12%
- Population Tubulin-Different-Phenotype (%) [5]: 12%
- Total Cell Count [5]: 139
- Population Apoptotic (%) [6]: 60%
- Population Fragmented Nuclei (%) [6]: 29%
- Population Healthy Nuclei (%) [6]: 57%
- Population Membrane Permeable-Phenotype (%) [6]: 3%
- Population Mitochondria Different-Phenotype (%) [6]: 7%
- Population Mitotic Cells (%) [6]: 40%
- Population Normal (%) [6]: 100%
- Population Tubulin-Different-Phenotype (%) [6]: 39%
- Total Cell Count [6]: 155
- Population Apoptotic (%) [7]: 77%
- Population Fragmented Nuclei (%) [7]: 47%
- Population Healthy Nuclei (%) [7]: 39%
- Population Hoechst High Intensity Objects (%) [7]: 16%
- Population Membrane Permeable-Phenotype (%) [7]: 1%
- Population Mitochondria Different-Phenotype (%) [7]: 66%
- Population Mitotic Cells (%) [7]: 22%
- Population Normal (%) [7]: 83%
- Population Pyknosed Nuclei (%) [7]: 12%
- Population Tubulin-Different-Phenotype (%) [7]: 94%
- Total Cell Count [7]: 206
- Population Apoptotic (%) [8]: 60%
- Population Fragmented Nuclei (%) [8]: 69%
- Population Healthy Nuclei (%) [8]: 27%
- Population Hoechst High Intensity Objects (%) [8]: 21%
- Population Membrane Permeable-Phenotype (%) [8]: 6%
- Population Mitochondria Different-Phenotype (%) [8]: 34%
- Population Mitotic Cells (%) [8]: 40%
- Population Normal (%) [8]: 78%
- Population Pyknosed Nuclei (%) [8]: 3%
- Population Tubulin-Different-Phenotype (%) [8]: 84%
- Total Cell Count [8]: 205
- Population Apoptotic (%) [9]: 66%
- Population Fragmented Nuclei (%) [9]: 23%
- Population Healthy Nuclei (%) [9]: 70%
- Population Hoechst High Intensity Objects (%) [9]: 1%
- Population Membrane Permeable-Phenotype (%) [9]: 0%
- Population Mitochondria Different-Phenotype (%) [9]: 4%
- Population Mitotic Cells (%) [9]: 33%
- Population Normal (%) [9]: 98%
- Population Pyknosed Nuclei (%) [9]: 6%
- Population Tubulin-Different-Phenotype (%) [9]: 26%
- Total Cell Count [9]: 144
- Population Apoptotic (%) [10]: 55%
- Population Fragmented Nuclei (%) [10]: 25%
- Population Healthy Nuclei (%) [10]: 68%
- Population Membrane Permeable-Phenotype (%) [10]: 1%
- Population Mitotic Cells (%) [10]: 44%
- Population Pyknosed Nuclei (%) [10]: 5%
- Total Cell Count [10]: 157
- Population Apoptotic (%) [11]: 68%
- Population Fragmented Nuclei (%) [11]: 71%
- Population Healthy Nuclei (%) [11]: 15%
- Population Hoechst High Intensity Objects (%) [11]: 45%
- Population Membrane Permeable-Phenotype (%) [11]: 15%
- Population Mitochondria Different-Phenotype (%) [11]: 30%
- Population Mitotic Cells (%) [11]: 31%
- Population Normal (%) [11]: 54%
- Population Pyknosed Nuclei (%) [11]: 12%
- Population Tubulin-Different-Phenotype (%) [11]: 25%
- Total Cell Count [11]: 235
- Population Apoptotic (%) [12]: 0%
- Population Fragmented Nuclei (%) [12]: 88%
- Population Healthy Nuclei (%) [12]: 11%
- Population Hoechst High Intensity Objects (%) [12]: 38%
- Population Membrane Permeable-Phenotype (%) [12]: 25%
- Population Mitochondria Different-Phenotype (%) [12]: 12%
- Population Mitotic Cells (%) [12]: 0%
- Population Normal (%) [12]: 61%
- Population Pyknosed Nuclei (%) [12]: 0%
- Population Tubulin-Different-Phenotype (%) [12]: 56%
- Total Cell Count [12]: 236
